Results taken from ChEMBL document CHEMBL4715780, “Biological evaluation of tetracationic compounds based on two 1,4-diazabicyclo[2.2.2]octane moieties connected by different linkers” (Bioorg Med Chem, 2016).

Tests used:
Pseudomonas aeruginosa [1] = assay: Bactericidal activity against Pseudomonas aeruginosa ATCC 9027 assessed as reduction in colony forming unit at 2.5 ug/ml measured at 4 hrs by time kill assay relative to control; format: functional; set-up: scale not given: the % may be the effect or the level left; conditions: dose 2.5 µg/ml
Summary of the method: (§1)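 Overnight Pseudomonas aeruginosa culture adjusted in Mueller–Hinton broth to about 2.5 × 10⁵ CFU/mL. Compound added at 2.5, 5 or 10 µg/mL, then incubated at 37 °C with shaking (580 rpm) for 22 h. Viable colonies counted on plates at 2, 4, 6, 8 and 22 h. Quantification limit 100 CFU/mL; triplicate.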

Pseudomonas aeruginosa [2] = assay: Bactericidal activity against Pseudomonas aeruginosa ATCC 9027 assessed as reduction in colony forming unit at 2.5 ug/ml measured at 22 hrs by time kill assay relative to control; format: functional; set-up: scale not given: the % may be the effect or the level left; conditions: dose 2.5 µg/ml; summary of the method: as §1
Pseudomonas aeruginosa [3] = assay: Bactericidal activity against Pseudomonas aeruginosa ATCC 9027 assessed as colony forming unit at 10 ug/ml measured at 8 hrs by time kill assay (reference value: 2.7 x 10^8 CFU/ml); format: functional; conditions: dose 10 µg/ml; summary of the method: as §1
[4] = Selectivity index, ratio of CC50 for HEK293T cells assessed as reduction in cell viability measured after 24 hrs by MTT assay to MIC for Pseudomonas aeruginosa ATCC 9027 assessed as bacterial growth inhibition by CLSI protocol based serial microdilution method; format: toxicity; conditions: human, read-out: Selectivity Index
Staphylococcus aureus [5] = assay: Bactericidal activity against […] Staphylococcus aureus ATCC 25923 assessed as colony forming unit at 2.5 ug/ml measured at 8 hrs by time kill assay (reference value: 2.7 x 10^8 CFU/ml); format: functional; conditions: dose 2.5 µg/ml
Summary of the method: (§2)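 S. aureus overnight culture was adjusted in MHB to ~8 × 10⁵ CFU/mL. Compound was added and the mixture incubated at 37 °C with shaking (580 rpm) for 22 h. Aliquots were plated for colony counts at 2, 4, 6, 8 and 22 h, with a quantification limit of 100 CFU/mL. Runs were done in triplicate.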

Staphylococcus aureus [6] = assay: Antibacterial activity against methicillin-resistant Staphylococcus aureus CEMTC 675 assessed as bacterial growth inhibition by CLSI protocol based serial microdilution method; format: functional
Pseudomonas aeruginosa [7] = assay: Bactericidal activity against Pseudomonas aeruginosa ATCC 9027 assessed as colony forming unit at 2.5 ug/ml measured at 6 hrs by time kill assay (reference value: 10^8 CFU/ml); format: functional; conditions: dose 2.5 µg/ml; summary of the method: as §1
Pseudomonas aeruginosa [8] = assay: Bactericidal activity against Pseudomonas aeruginosa ATCC 9027 assessed as colony forming unit at 10 ug/ml measured at 2 hrs by time kill assay (reference value: 3.6 x 10^5 CFU/ml); format: functional; conditions: dose 10 µg/ml; summary of the method: as §1
Staphylococcus aureus [9] = assay: Antibacterial activity against methicillin-resistant Staphylococcus aureus CEMTC 675 assessed as concentration required to inhibit visible growth by CLSI protocol based serial microdilution method; format: functional
Staphylococcus aureus [10] = assay: Bactericidal activity against […] Staphylococcus aureus ATCC 25923 assessed as colony forming unit at 2.5 ug/ml measured at 2 hrs by time kill assay (reference value: 10^6 CFU/ml); format: functional; conditions: dose 2.5 µg/ml; summary of the method: as §2
Staphylococcus aureus [11] = assay: Bactericidal activity against […] Staphylococcus aureus ATCC 25923 assessed as colony forming unit at 1.25 ug/ml measured at 22 hrs by time kill assay (reference value: 2.9 x 10^9 CFU/ml); format: functional; conditions: dose 1.25 µg/ml; summary of the method: as §2
Staphylococcus aureus [12] = assay: Bactericidal activity against […] Staphylococcus aureus ATCC 25923 assessed as colony forming unit at 5 ug/ml measured at 22 hrs by time kill assay (reference value: 2.9 x 10^9 CFU/ml); format: functional; conditions: dose 5 µg/ml; summary of the method: as §2
Staphylococcus aureus [13] = assay: Antibacterial activity against methicillin-resistant Staphylococcus aureus CEMTC 1695 assessed as bacterial growth inhibition by CLSI protocol based serial microdilution method; format: functional
Staphylococcus aureus [14] = assay: Antibacterial activity against methicillin-resistant Staphylococcus aureus CEMTC 1732 assessed as concentration required to inhibit visible growth by CLSI protocol based serial microdilution method; format: functional
Pseudomonas aeruginosa [15] = assay: Bactericidal activity against Pseudomonas aeruginosa ATCC 9027 assessed as reduction in colony forming unit at 10 ug/ml measured at 8 hrs by time kill assay relative to control; format: functional; set-up: scale not given: the % may be the effect or the level left; conditions: dose 10 µg/ml; summary of the method: as §1
Staphylococcus aureus [16] = assay: Bactericidal activity against […] Staphylococcus aureus ATCC 25923 assessed as colony forming unit at 5 ug/ml measured at 6 hrs by time kill assay (reference value: 1.2 x 10^6 CFU/ml); format: functional; conditions: dose 5 µg/ml; summary of the method: as §2
Enterococcus faecalis [17] = assay: Antibacterial activity against Enterococcus faecalis ATCC 51299 assessed as bacterial growth inhibition by CLSI protocol based serial microdilution method; format: functional
Pseudomonas aeruginosa [18] = assay: Bactericidal activity against Pseudomonas aeruginosa ATCC 9027 assessed as colony forming unit at 5 ug/ml measured at 6 hrs by time kill assay (reference value: 10^8 CFU/ml); format: functional; conditions: dose 5 µg/ml; summary of the method: as §1
[19] = Selectivity index, ratio of CC50 for HEK293T cells assessed as reduction in cell viability measured after 24 hrs by MTT assay to MIC for Citrobacter freundii ATCC 8090 assessed as bacterial growth inhibition by CLSI protocol based serial microdilution method; format: toxicity; conditions: human, read-out: Selectivity Index
Staphylococcus aureus [20] = assay: Bactericidal activity against […] Staphylococcus aureus ATCC 25923 assessed as colony forming unit at 1.25 ug/ml measured at 8 hrs by time kill assay (reference value: 2.7 x 10^8 CFU/ml); format: functional; conditions: dose 1.25 µg/ml; summary of the method: as §2
Enterococcus faecalis [21] = assay: Antibacterial activity against Enterococcus faecalis ATCC 51299 assessed as concentration required to inhibit visible growth by CLSI protocol based serial microdilution method; format: functional
Staphylococcus aureus [22] = assay: Bactericidal activity against […] Staphylococcus aureus ATCC 25923 assessed as colony forming unit at 2.5 ug/ml measured at 4 hrs by time kill assay (reference value: 7.8 x 10^6 CFU/ml); format: functional; conditions: dose 2.5 µg/ml; summary of the method: as §2
Pseudomonas aeruginosa [23] = assay: Bactericidal activity against Pseudomonas aeruginosa ATCC 9027 assessed as reduction in colony forming unit at 10 ug/ml measured at 4 hrs by time kill assay relative to control; format: functional; set-up: scale not given: the % may be the effect or the level left; conditions: dose 10 µg/ml; summary of the method: as §1
Staphylococcus aureus [24] = assay: Bactericidal activity against […] Staphylococcus aureus ATCC 25923 assessed as colony forming unit at 2.5 ug/ml measured at 6 hrs by time kill assay (reference value: 1.2 x 10^6 CFU/ml); format: functional; conditions: dose 2.5 µg/ml; summary of the method: as §2
Staphylococcus aureus [25] = assay: Antibacterial activity against methicillin-resistant Staphylococcus aureus CEMTC 707 assessed as bacterial growth inhibition by CLSI protocol based serial microdilution method; format: functional
Pseudomonas aeruginosa [26] = assay: Bactericidal activity against Pseudomonas aeruginosa ATCC 9027 assessed as colony forming unit at 2.5 ug/ml measured at 22 hrs by time kill assay (reference value: 1.7 x 10^9 CFU/ml); format: functional; conditions: dose 2.5 µg/ml; summary of the method: as §1
Staphylococcus aureus [27] = assay: Bactericidal activity against […] Staphylococcus aureus ATCC 25923 assessed as colony forming unit at 1.25 ug/ml measured at 6 hrs by time kill assay (reference value: 1.2 x 10^6 CFU/ml); format: functional; conditions: dose 1.25 µg/ml; summary of the method: as §2
Staphylococcus aureus [28] = assay: Antibacterial activity against methicillin-resistant Staphylococcus aureus CEMTC 1732 assessed as bacterial growth inhibition by CLSI protocol based serial microdilution method; format: functional
Staphylococcus aureus [29] = assay: Bactericidal activity against […] Staphylococcus aureus ATCC 25923 assessed as colony forming unit at 5 ug/ml measured at 2 hrs by time kill assay (reference value: 10^6 CFU/ml); format: functional; conditions: dose 5 µg/ml; summary of the method: as §2
Pseudomonas aeruginosa [30] = assay: Bactericidal activity against Pseudomonas aeruginosa ATCC 9027 assessed as reduction in colony forming unit at 5 ug/ml measured at 2 hrs by time kill assay relative to control; format: functional; set-up: scale not given: the % may be the effect or the level left; conditions: dose 5 µg/ml; summary of the method: as §1

With CCCCCCCCCCCC[N+]12CC[N+](CCC[N+]34CC[N+](CCCCCCCCCCCC)(CC3)CC4)(CC1)CC2 the Activity (Pseudomonas aeruginosa [1]) was “>=99.9%”, the Activity (Pseudomonas aeruginosa [2]) was “>=99.9%” and the Activity (Pseudomonas aeruginosa [3]) was <100 CFU/ml. For the same molecule, the selectivity ratio at 24 h [4] was 4, the Activity (Staphylococcus aureus [5]) was <100 CFU/ml and the MIC (Staphylococcus aureus [6]) was 0.5 mg/L. For the same molecule, the Activity (Pseudomonas aeruginosa [7]) was <100 CFU/ml, the Activity (Pseudomonas aeruginosa [8]) was <100 CFU/ml and the MBC (Staphylococcus aureus [9]) was 1 mg/L. For the same molecule, the Activity (Staphylococcus aureus [10]) was 330 CFU/ml, the Activity (Staphylococcus aureus [11]) was <100 CFU/ml and the Activity (Staphylococcus aureus [12]) was <100 CFU/ml. For the same molecule, the MIC (Staphylococcus aureus [13]) was 1 mg/L, the MBC (Staphylococcus aureus [14]) was 1 mg/L and the Activity (Pseudomonas aeruginosa [15]) was “>=99.9%”. The Activity (Staphylococcus aureus [16]) was <100 CFU/ml, the MIC (Enterococcus faecalis [17]) was 1.6 mg/L and the Activity (Pseudomonas aeruginosa [18]) was <100 CFU/ml. The selectivity ratio at 24 h [19] was 4, the Activity (Staphylococcus aureus [20]) was <100 CFU/ml and the MBC (Enterococcus faecalis [21]) was 3.1 mg/L. For the same molecule, the Activity (Staphylococcus aureus [22]) was <100 CFU/ml, the Activity (Pseudomonas aeruginosa [23]) was “>=99.9%” and the Activity (Staphylococcus aureus [24]) was <100 CFU/ml. For the same molecule, the MIC (Staphylococcus aureus [25]) was 0.5 mg/L, the Activity (Pseudomonas aeruginosa [26]) was <100 CFU/ml and the Activity (Staphylococcus aureus [27]) was <100 CFU/ml. For the same molecule, the MIC (Staphylococcus aureus [28]) was 0.5 mg/L, the Activity (Staphylococcus aureus [29]) was <100 CFU/ml and the Activity (Pseudomonas aeruginosa [30]) was “>=99.9%”.

For CCCCCCCCCCCC[N+]12CC[N+](Cc3ccccc3C[N+]34CC[N+](CCCCCCCCCCCC)(CC3)CC4)(CC1)CC2, the Activity (Pseudomonas aeruginosa [1]) was “>=99.9%”, the Activity (Pseudomonas aeruginosa [2]) was “>=99.9%” and the Activity (Pseudomonas aeruginosa [3]) was <100 CFU/ml. For the same molecule, the selectivity ratio at 24 h [4] was 3, the Activity (Staphylococcus aureus [5]) was <100 CFU/ml and the MIC (Staphylococcus aureus [6]) was 0.5 mg/L. The Activity (Pseudomonas aeruginosa [7]) was <100 CFU/ml, the Activity (Pseudomonas aeruginosa [8]) was <100 CFU/ml and the MBC (Staphylococcus aureus [9]) was 1 mg/L. The Activity (Staphylococcus aureus [10]) was 1000 CFU/ml, the Activity (Staphylococcus aureus [11]) was <100 CFU/ml and the Activity (Staphylococcus aureus [12]) was <100 CFU/ml. For the same molecule, the MIC (Staphylococcus aureus [13]) was 1 mg/L, the MBC (Staphylococcus aureus [14]) was 1 mg/L and the Activity (Pseudomonas aeruginosa [15]) was “>=99.9%”. The Activity (Staphylococcus aureus [16]) was <100 CFU/ml, the MIC (Enterococcus faecalis [17]) was 0.8 mg/L and the Activity (Pseudomonas aeruginosa [18]) was <100 CFU/ml. For the same molecule, the selectivity ratio at 24 h [19] was 3, the Activity (Staphylococcus aureus [20]) was <100 CFU/ml and the MBC (Enterococcus faecalis [21]) was 1.6 mg/L. For the same molecule, the Activity (Staphylococcus aureus [22]) was <100 CFU/ml, the Activity (Pseudomonas aeruginosa [23]) was “>=99.9%” and the Activity (Staphylococcus aureus [24]) was <100 CFU/ml. The MIC (Staphylococcus aureus [25]) was 0.5 mg/L, the Activity (Pseudomonas aeruginosa [26]) was 100 CFU/ml and the Activity (Staphylococcus aureus [27]) was <100 CFU/ml. For the same molecule, the MIC (Staphylococcus aureus [28]) was 0.5 mg/L, the Activity (Staphylococcus aureus [29]) was <100 CFU/ml and the Activity (Pseudomonas aeruginosa [30]) was “>=99.9%”.
